Measurements collected from several papers.
Compare with care: the assays were run in different laboratories.
Target: Cannabinoid receptor 2 (CNR2, Homo sapiens, UniProt P34972)
Effect on: ligand displacement
Method: radioligand

| Compound | conditions | Ki [µM] |
| --- | --- | --- |
| CCCCCc1cc(O)c2c(c1)OC(C)(C)[C@@H]1CC[C@](C)(O)[C@@H](O)[C@@H]21 | cell membranes | 2.14 |
| CCCCCn1c2ccccc2c2cc(C(=O)NCC3CCN(CC(=O)NC(C)(C)C)CC3)ccc21 | – | > 5 |
| CCOC(=O)C(CC)(CCCSCCOCCOCCOCCOCCNC(=O)OC(C)(C)C)NC(=O)c1ccc(C2CC2)c(Cc2ccc(F)cc2)n1 (stereo not drawn) | cell membranes | 0.14 |
| CCCCCc1cc2c(c(O)c1C(=O)O)C1C=C(C)CCC1C(C)(C)O2 (stereo not drawn) | cell membranes | 1.65 |
| Cc1c(C(=O)Nc2ccc(C(F)(F)F)cn2)nc(-c2ccc(Cl)cc2Cl)n1-c1ccc(OS(=O)(=O)CCC(F)(F)F)cc1 | cell membranes | 0.0049 |
| CCCC(C)(C)c1ccc2c(c1)OC(C)(C)[C@@H]1CC=C(C)C[C@@H]21 | cell membranes | 0.0349 |
| Cc1nc([C@@](C)(CC2CC2)NC(=O)c2cc(OCC(F)(F)F)c(C3CC3)cn2)no1 | cell membranes | 0.076 |
| CCCCCc1cc(O)c2c(c1)OC(C)(C)c1cc(O)c(C)cc1-2 | cell membranes | 0.011 |
| CCCCCn1cc(C(=O)C2C(C)(C)C2(C)C)c2ccccc21 | cell membranes | 0.00451 |
| CCOC(=O)[C@H](CSC)NC(=O)c1ccc(C2CC2)c(Cc2ccc(F)cc2)n1 | cell membranes | 0.0032 |
| CCCCCc1cc(O)c(C/C=C(\C)CCC=C(C)C)c(O)c1C(=O)O | cell membranes | > 10 |
| CCOC(=O)C(CC)(CCCSCCOCCOCCNc1ccc([N+](=O)[O-])c2nonc12)NC(=O)c1ccc(C2CC2)c(Cc2ccc(F)cc2)n1 (racemic) | cell membranes | 0.022 |
| CC/C(=C(\c1ccc(O)cc1)c1ccc(OCCN(C)C)cc1)c1ccccc1 | cell membranes | 0.9 |
| CCCc1cc(O)c2c(c1)OC(C)(C)c1ccc(C)cc1-2 | cell membranes | 4.78 |
| CCOC(=O)C(CC)(CCCSCCOCCOCCOCCNC(=O)OC(C)(C)C)NC(=O)c1ccc(C2CC2)c(Cc2ccc(F)cc2)n1 (stereo not drawn) | cell membranes | 0.138 |
